pIC50: −log10 of the molar value. Activity calls are given as the source filed them. The calls are words filed in the database; no cut-off is given here.
Assays:
Nucleic Acid [1] = assay: Binding affinity to DNA (unknown origin) assessed as DNA intercalation by UV-visible spectrophotometry in presence of Cu2+; format: nucleic-acid assay
CCRF-CEM [2] = assay: Induction of apoptosis in human CCRF-CEM cells assessed as inhibition of DNA synthesis at IC50 after 24 hrs by propidium iodide/BrdU staining by flow cytometry; format: functional; design: scale not given: the % may be the effect or the level left
Nucleic Acid [3] = assay: Binding affinity to DNA (unknown origin) assessed as DNA intercalation by UV-visible spectrophotometry in presence of Ni2+; format: nucleic-acid assay
HCT-116 [4] = assay: Selectivity index, ratio of IC50 for human MRC5 cells to IC50 for human HCT116 cells; format: functional
K562 [5] = assay: Selectivity index, ratio of IC50 for human MRC5 cells to IC50 for human K562 cells; format: functional
Pichia kudriavzevii = assay: Antifungal activity against Candida crusei up to 200 uM after 24 to 48 hrs by broth microdilution method; format: functional, organism-based
[6] = Metal chelating activity of the compound assessed as formation of Mn2+ complex by UV-vis spectrometry; format: physicochemical
[7] = Metal chelating activity of the compound assessed as formation of Fe3+ complex by UV-vis spectrometry; format: physicochemical
[8] = Metal chelating activity of the compound assessed as formation of Fe2+ complex by UV-vis spectrometry; format: physicochemical
MRC5 [9] = assay: Selectivity index, ratio of IC50 for human MRC5 cells to IC50 for human K562-TAX cells; format: functional
A549 [10] = assay: Selectivity index, ratio of IC50 for human MRC5 cells to IC50 for human A549 cells; format: functional
[11] = Cytostatic activity against human K562-TAX cells after 72 hrs by MTT assay; format: functional, cell-based
In short: (§1)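 Cells were seeded at 25,000–30,000 per well and pre-incubated for 24 h at 37°C in 5% CO2. Four-fold compound dilutions were added in duplicate and incubated for 72 h. MTT was added for 1–4 h, and formazan was dissolved in 10% aq SDS (pH 5.5) overnight at 37°C. OD was read at 540 nm. IC50 came from dose-response curves, mean ± SD of eight independent experiments.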

[12] = Cytostatic activity against human HCT116 cells after 72 hrs by MTT assay; format: functional, cell-based; settings: HCT-116, 72 h; in short: as §1
CEM-DNR = assay: Selectivity index, ratio of IC50 for human MRC5 cells to IC50 for human CEM-DNR cells; format: functional
K562 [13] = assay: Cytostatic activity against human K562 cells after 72 hrs by MTT assay; format: functional, cell-based; settings: K562, 72 h; in short: as §1
Staphylococcus aureus [14] = assay: Antimicrobial activity against methicillin-resistant Staphylococcus aureus MRSA 4591 up to 200 uM after 24 to 48 hrs by broth microdilution method; format: functional, organism-based
Staphylococcus aureus [15] = assay: Antimicrobial activity against Staphylococcus aureus CCM 3953 up to 200 uM after 24 to 48 hrs by broth microdilution method; format: functional, organism-based
[16] = test system: Staphylococcus haemolyticus; assay: Antimicrobial activity against methicillin-resistant Staphylococcus haemolyticus A1/16568 up to 200 uM after 24 to 48 hrs by broth microdilution method; format: functional, organism-based
BJ [17] = assay: Selectivity index, ratio of IC50 for human BJ cells to IC50 for human HCT116 cells; format: functional
MRC5 [18] = assay: Cytostatic activity against human MRC5 cells after 72 hrs by MTT assay; format: ADME, cell-based; settings: MRC5, 72 h; in short: as §1
[19] = Metal chelating activity of the compound assessed as formation of Zn2+ complex by UV-vis spectrometry; format: physicochemical
CCRF-CEM [20] = assay: Induction of apoptosis in human CCRF-CEM cells assessed as mitotic cells at 5 times IC50 after 24 hrs by pH3Ser10+ labeling-based flow cytometry; format: functional
Pseudomonas aeruginosa = assay: Antimicrobial activity against Pseudomonas aeruginosa CCM 395 up to 200 uM after 24 to 48 hrs by broth microdilution method; format: functional, organism-based
Candida parapsilosis = assay: Antifungal activity against Candida parapsilosis up to 200 uM after 24 to 48 hrs by broth microdilution method; format: functional, organism-based
CCRF-CEM [21] = assay: Induction of apoptosis in human CCRF-CEM cells assessed as apoptotic cells at IC50 after 24 hrs by propidium iodide staining-based flow cytometry; format: functional
In short: (§2)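 Cells were then fixed in 70% ethanol, washed in hypotonic citrate buffer, treated with RNase (50 µg/mL) and stained with propidium iodide. Flow cytometry used a 488 nm laser. Apoptosis was scored as the percentage of particles with propidium content below G0/G1.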

A549 [22] = assay: Selectivity index, ratio of IC50 for human BJ cells to IC50 for human A549 cells; format: functional
CCRF-CEM [23] = assay: Cell cycle arrest in human CCRF-CEM cells assessed as accumulation at G2/M phase at IC50 after 24 hrs by propidium iodide staining-based flow cytometry; format: functional; in short: as §2
Enterococcus faecalis = assay: Antimicrobial activity against Enterococcus faecalis CCM 4224 up to 200 uM after 24 to 48 hrs by broth microdilution method; format: functional, organism-based
[24] = Metal chelating activity of the compound assessed as formation of Cu2+ complex by UV-vis spectrometry; format: physicochemical
[25] = Metal chelating activity of the compound assessed as formation of Ca2+ complex by UV-vis spectrometry; format: physicochemical
[26] = Metal chelating activity of the compound assessed as formation of Cr3+ complex by UV-vis spectrometry; format: physicochemical
HCT-116 [27] = assay: Selectivity index, ratio of IC50 for human MRC5 cells to IC50 for human p53-/- HCT116 cells; format: functional
CCRF-CEM [28] = assay: Induction of apoptosis in human CCRF-CEM cells assessed as inhibition of DNA synthesis at 5 times IC50 after 24 hrs by propidium iodide/BrdU staining by flow cytometry; format: functional; design: scale not given: the % may be the effect or the level left
Candida tropicalis = assay: Antifungal activity against Candida tropicalis up to 200 uM after 24 to 48 hrs by broth microdilution method; format: functional, organism-based
[29] = Metal chelating activity of the compound assessed as formation of Ni2+ complex by UV-vis spectrometry; format: physicochemical
Nucleic Acid [30] = assay: Binding affinity to DNA (unknown origin) assessed as DNA intercalation by UV-visible spectrophotometry in presence of Co2+; format: nucleic-acid assay
CCRF-CEM [31] = assay: Cell cycle arrest in human CCRF-CEM cells assessed as accumulation at G0/G1 phase at 5 times IC50 after 24 hrs by propidium iodide staining-based flow cytometry; format: functional; in short: as §2
CCRF-CEM [32] = assay: Induction of apoptosis in human CCRF-CEM cells assessed as inhibition of RNA synthesis at 5 times IC50 after 24 hrs by propidium iodide/BrU staining by flow cytometry; format: functional; design: scale not given: the % may be the effect or the level left
CCRF-CEM [33] = assay: Cell cycle arrest in human CCRF-CEM cells assessed as accumulation at S phase at IC50 after 24 hrs by propidium iodide staining-based flow cytometry; format: functional; in short: as §2
Nucleic Acid [34] = assay: Binding affinity to DNA (unknown origin) assessed as DNA intercalation by UV-visible spectrophotometry in presence of Zn2+; format: nucleic-acid assay
Nucleic Acid [35] = assay: Binding affinity to DNA (unknown origin) assessed as DNA intercalation by UV-visible spectrophotometry; format: nucleic-acid assay
CCRF-CEM [36] = assay: Cell cycle arrest in human CCRF-CEM cells assessed as accumulation at S phase at 5 times IC50 after 24 hrs by propidium iodide staining-based flow cytometry; format: functional; in short: as §2
[37] = Cytostatic activity against human p53-/- HCT116 cells after 72 hrs by MTT assay; format: functional, cell-based; settings: HCT-116, 72 h; in short: as §1
BJ [38] = assay: Selectivity index, ratio of IC50 for human BJ cells to IC50 for human p53-/- HCT116 cells; format: functional

## O=C(N/N=C/c1cc(F)ccc1O)c1ccc2c3c(ccc2c1)N1Cc2c(ccc4cc(C(=O)N/N=C/c5cc(F)ccc5O)ccc24)N(C3)C1
Nucleic Acid [1]
  Activity: Active
CCRF-CEM [2]
  Activity: 13.69%
Nucleic Acid [3]
  Activity: Active
HCT-116 [4]
  Ratio IC50: 64.9
K562 [5]
  Ratio IC50: 18.1
Pichia kudriavzevii
  Activity: inactive
[6]
  Activity: Not Active
[7]
  Activity: Active
[8]
  Activity: Not Active
MRC5 [9]
  Ratio IC50: 17.6
A549 [10]
  Ratio IC50: 33.6
[11]
  pIC50: 5.63
[12]
  pIC50: 6.19
CEM-DNR
  Ratio IC50: 9.8
K562 [13]
  pIC50: 5.64
Staphylococcus aureus [14]
  Activity: inactive
Staphylococcus aureus [15]
  Activity: inactive
[16]
  Activity: inactive
BJ [17]
  Ratio IC50: 64.9
MRC5 [18]
  pIC50: 4.54
[19]
  Activity: Active
CCRF-CEM [20]
  Activity: 0.15%
Pseudomonas aeruginosa
  Activity: inactive
Candida parapsilosis
  Activity: inactive
CCRF-CEM [21]
  Activity: 40.42%
A549 [22]
  Ratio IC50: 33.6
CCRF-CEM [23]
  Activity: 13.05%
Enterococcus faecalis
  Activity: inactive
[24]
  Activity: Active
[25]
  Activity: Not Active
[26]
  Activity: Not Active
HCT-116 [27]
  Ratio IC50: 51
CCRF-CEM [28]
  Activity: 1.54%
Candida tropicalis
  Activity: inactive
[29]
  Activity: Active
Nucleic Acid [30]
  Activity: Active
CCRF-CEM [31]
  Activity: 41.1%
CCRF-CEM [32]
  Activity: 4.37%
CCRF-CEM [33]
  Activity: 55.45%
Nucleic Acid [34]
  Activity: Active
Nucleic Acid [35]
  Activity: inactive
CCRF-CEM [36]
  Activity: 42.41%
[37]
  pIC50: 6.09
BJ [38]
  Ratio IC50: 51

## COC(=O)c1ccc(O)c(/C=N/NC(=O)c2ccc3c4c(ccc3c2)N2Cc3c(ccc5cc(C(=O)N/N=C/c6cc(C(=O)OC)ccc6O)ccc35)N(C4)C2)c1
Nucleic Acid [1]
  Activity: Active
CCRF-CEM [2]
  Activity: 46.43%
Nucleic Acid [3]
  Activity: Active
HCT-116 [4]
  Ratio IC50: 8.9
K562 [5]
  Ratio IC50: 9.4
Pichia kudriavzevii
  Activity: inactive
[6]
  Activity: Not Active
[7]
  Activity: Active
[8]
  Activity: Not Active
MRC5 [9]
  Ratio IC50: 4.3
A549 [10]
  Ratio IC50: 7.7
[11]
  pIC50: 4.67
[12]
  pIC50: 4.99
CEM-DNR
  Ratio IC50: 3.2
K562 [13]
  pIC50: 5.01
Staphylococcus aureus [14]
  Activity: inactive
Staphylococcus aureus [15]
  Activity: inactive
[16]
  Activity: inactive
BJ [17]
  Ratio IC50: 8.9
MRC5 [18]
  pIC50: 4.02
[19]
  Activity: Active
CCRF-CEM [20]
  Activity: 0.86%
Pseudomonas aeruginosa
  Activity: inactive
Candida parapsilosis
  Activity: inactive
CCRF-CEM [21]
  Activity: 12.85%
A549 [22]
  Ratio IC50: 7.7
CCRF-CEM [23]
  Activity: 12.83%
Enterococcus faecalis
  Activity: inactive
[24]
  Activity: Active
[25]
  Activity: Not Active
[26]
  Activity: Not Active
HCT-116 [27]
  Ratio IC50: 9.7
CCRF-CEM [28]
  Activity: 54.61%
Candida tropicalis
  Activity: inactive
[29]
  Activity: Active
Nucleic Acid [30]
  Activity: Active
CCRF-CEM [31]
  Activity: 31.26%
CCRF-CEM [32]
  Activity: 21.03%
CCRF-CEM [33]
  Activity: 38.54%
Nucleic Acid [34]
  Activity: Active
Nucleic Acid [35]
  Activity: inactive
CCRF-CEM [36]
  Activity: 55.48%
[37]
  pIC50: 5.02
BJ [38]
  Ratio IC50: 9.7

Reference: ChEMBL document CHEMBL3400013, “Synthesis and biological activity evaluation of hydrazone derivatives based on a Tröger's base skeleton” (Bioorg Med Chem, 2015)
